Source: ChEMBL document CHEMBL1148614, “Synthesis and evaluation of 2-anilino-3-phenylsulfonyl-6-methylpyridines as corticotropin-releasing factor1 receptor ligands” (Bioorg Med Chem Lett, 2006)

Tests used:
[1] = target: T1, Corticotropin-releasing factor receptor 1 (Rattus norvegicus, UniProt P35353); experiment: Displacement of [125I]Tyr-o-CRF from CRF1 receptor in rat frontal cortex homogenates; format: tissue-based
T1 sequence (P35353 whole entry): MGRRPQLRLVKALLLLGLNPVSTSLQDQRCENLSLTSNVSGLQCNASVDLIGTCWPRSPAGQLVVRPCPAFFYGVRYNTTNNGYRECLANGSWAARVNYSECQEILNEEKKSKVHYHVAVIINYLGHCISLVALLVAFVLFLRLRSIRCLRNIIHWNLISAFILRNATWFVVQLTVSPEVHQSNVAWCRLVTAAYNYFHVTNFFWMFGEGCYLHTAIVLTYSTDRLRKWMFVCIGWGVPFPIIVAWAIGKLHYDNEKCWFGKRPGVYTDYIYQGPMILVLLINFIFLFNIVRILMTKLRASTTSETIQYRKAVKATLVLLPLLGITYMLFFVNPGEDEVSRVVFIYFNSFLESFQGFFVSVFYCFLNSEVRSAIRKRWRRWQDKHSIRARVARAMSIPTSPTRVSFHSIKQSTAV

[2] = Clearance in Sprague-Dawley rat at 0.5 mg/kg, iv; format: ADME, organism-based; parameters: dose 0.5 mg/kg, route intravenous; conditions: in vivo
[3] = tested on: Rattus norvegicus; experiment: Volume of distribution in Sprague-Dawley rat at 0.5 mg/kg, iv; format: ADME, organism-based; parameters: dose 0.5 mg/kg, route intravenous; conditions: in vivo
[4] = Half life in Sprague-Dawley rat at 0.5 mg/kg, iv; format: ADME, organism-based; parameters: dose 0.5 mg/kg, route intravenous; conditions: in vivo
[5] = AUC in Sprague-Dawley rat at 2.0 mg/kg, po; format: ADME, organism-based; parameters: dose 2 mg/kg, route oral; conditions: plasma
Method in brief: (§1)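 Cassette dosing in Sprague–Dawley rats (n = 3 per route). Oral dose 2 mg/kg, with plasma sampled at 0, 0.5, 1, 2, 4, 6, 8 and 24 h. Plasma drug levels measured by LC/MS/MS.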

[6] = Cmax in Sprague-Dawley rat at 2.0 mg/kg, po; format: ADME, organism-based; parameters: dose 2 mg/kg, route oral; conditions: in vivo; method in brief: as §1
[7] = Bioavailability in Sprague-Dawley rat at 2.0 mg/kg, po; format: ADME, organism-based; conditions: in vivo; method in brief: as §1

| SMILES | Ki [1] | further results |
| --- | --- | --- |
| COc1cccc(S(=O)(=O)c2ccc(C)nc2Nc2c(C)cc(C)cc2C)c1 | 249 nM |  |
| Cc1cc(C)c(Nc2nc(C)ccc2S(=O)(=O)c2cccc(OCc3ccccc3)c2)c(C)c1 | 132 nM |  |
| COc1cc(COc2ccc(S(=O)(=O)c3ccc(C)nc3Nc3c(C)cc(C)cc3C)cc2)cc(OC)c1 | 34 nM |  |
| Cc1cc(C)c(Nc2nc(C)ccc2S(=O)(=O)c2ccc(OC(F)(F)F)cc2)c(C)c1 | 268 nM |  |
| Cc1cc(C)c(Nc2nc(C)ccc2S(=O)(=O)c2ccc(OCCCCC#N)cc2)c(C)c1 | 395 nM |  |
| Cc1cc(C)c(Nc2nc(C)ccc2S(=O)(=O)c2ccc(CO)cc2)c(C)c1 | 1080 nM |  |
| Cc1ccc(S(=O)(=O)c2c(C)cc(C)nc2Nc2c(C)cc(C)cc2C)cc1 | 1780 nM |  |
| COc1ccc(S(=O)(=O)c2ccc(C)nc2Nc2c(C)cc(C)cc2C)cc1 | 198 nM |  |
| C=CCOc1ccc(S(=O)(=O)c2ccc(C)nc2Nc2c(C)cc(C)cc2C)cc1 | 119 nM |  |
| Cc1cccc(S(=O)(=O)c2c(C)cc(C)nc2Nc2c(C)cc(C)cc2C)c1 | 5170 nM |  |
| CCc1ccc(S(=O)(=O)c2ccc(C)nc2Nc2c(C)cc(C)cc2C)cc1 | 52 nM | clearance [2]: 86.7 mL/min/kg; Vss [3]: 25 L/kg; half-life [4]: 5.1 h; AUC [5]: 0.347 µM·h; Cmax [6]: 72 nM; bioavailability [7]: 35% |
| Cc1cc(C)c(Nc2nc(C)ccc2S(=O)(=O)c2ccc(OCc3cccc(C#N)c3)cc2)c(C)c1 | 75 nM |  |
| COc1cccc(COc2ccc(S(=O)(=O)c3ccc(C)nc3Nc3c(C)cc(C)cc3C)cc2)c1 | 58 nM |  |
| Cc1cc(C)c(Nc2nc(C)ccc2S(=O)(=O)c2ccc(OCc3ccc(C#N)cc3)cc2)c(C)c1 | 157 nM |  |
| Cc1ccc(S(=O)(=O)c2ccc(C)nc2Nc2c(C)cc(C)cc2C)cc1 | 145 nM |  |
| Cc1cc(C)c(Nc2nc(C)ccc2S(=O)(=O)Cc2ccc(Cl)cc2)c(C)c1 | 857 nM |  |
| Cc1cc(C)c(Nc2nc(C)cc(C)c2S(=O)(=O)c2ccccc2C)c(C)c1 | > 10000 nM |  |
| Cc1cc(C)c(Nc2nc(C)ccc2S(=O)(=O)c2ccc(OCCCC#N)cc2)c(C)c1 | 635 nM |  |
| COc1ccccc1COc1ccc(S(=O)(=O)c2ccc(C)nc2Nc2c(C)cc(C)cc2C)cc1 | 17 nM | clearance [2]: 58.3 mL/min/kg; Vss [3]: 8 L/kg; half-life [4]: 3.5 h; AUC [5]: 0.176 µM·h; Cmax [6]: 48 nM; bioavailability [7]: 16% |
| Cc1cc(C)c(Nc2nc(C)cc(C)c2S(=O)(=O)c2ccccc2)c(C)c1 | > 10000 nM |  |
| Cc1ccc(S(=O)(=O)c2ccc(Nc3c(C)cc(C)cc3C)nc2C)cc1 | > 10000 nM |  |
| Cc1cc(C)c(Nc2nc(C)ccc2S(=O)(=O)c2ccc(OCc3ccccn3)cc2)c(C)c1 | 250 nM |  |
| Cc1cc(C)c(Nc2nc(C)ccc2S(=O)(=O)c2ccc(OCc3ccccc3)cc2)c(C)c1 | 32 nM | clearance [2]: 78.3 mL/min/kg; Vss [3]: 10 L/kg; half-life [4]: 3 h; AUC [5]: 0.167 µM·h; Cmax [6]: 42 nM; bioavailability [7]: 18% |
| COC(=O)c1cccc(COc2ccc(S(=O)(=O)c3ccc(C)nc3Nc3c(C)cc(C)cc3C)cc2)c1 | 49 nM |  |
